Reference: PMC7647946 (Drug delivery and translational research, 2021)

Assays:
Organ = assay type: in vivo, rat; details: healthy rats
Procedure, shortened: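 Male Sprague-Dawley rats (6–8 weeks, 275–300 g), urethane-anaesthetised, with a femoral-vein cannula. Test compound at 0.5 mg/ml in 10% Tween 80/sterile 1X DPBS, 2 ml infused slowly. Brain taken at 1 and 3 h (n=3 per time), rinsed, held at −80° C. 200–400 mg homogenised in DPBS with 7-hydroxyflavone internal standard. Cold-acetonitrile precipitation, N2 drying, mobile-phase reconstitution. HPLC-diode array against naïve-tissue standards; mean ± SD.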

[1] = test system: pERK1/2 expression in PVN; details: 1-hour ICV infusion, rats with heart failure; ref [23]; cited from earlier work
[2] = Solubility of PD98059 in the release medium; assay type: physicochemical; details: 0.4% v/v Tween 80 in 1X DPBS, 37° C
rats with heart failure = details: cited from earlier work
[3] = Pharmacokinetics of PD98059 following IV injection; assay type: in vivo, rat
Procedure, shortened: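 Male Sprague-Dawley rats, urethane-anaesthetised, received slow femoral-vein infusion of test compound (0.5 mg/ml, 2 ml, 10% Tween 80/DPBS). Blood drawn at 5, 15, 30, 60, 180 and 360 min into K2-EDTA, plasma stored at −80° C. 100 μl plasma spiked with 7-hydroxyflavone, acetonitrile-precipitated, dried and reconstituted. HPLC against naïve-plasma standards; n=3 (n=1 at 6 h). PK Solver 1-/2-compartment fits; non-compartmental AUC0-t.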

[4] = 1-hour ICV infusion, rats with heart failure, ref [23]
[5] = 1-compartment model, IV 1 mg, healthy rats
[6] = 2-compartment model, IV 1 mg, healthy rats
[7] = non-compartmental analysis, IV 1 mg, healthy rats

Q: Which results are given for `COc1cccc(-c2cc(=O)c3ccccc3o2)c1N` [PD98059]?
A: brain PD98059 level (Organ; 1 hour after IV 1 mg): approximately 410 ng/g; brain PD98059 level (Organ; 3 hours after IV 1 mg): ~76 ng/g; pERK1/2 expression in PVN [1]: decreased; solubility in release medium [2]: approximately 113 μg/ml; neuronal excitation in PVN (rats with heart failure; [4]): decreased; renal sympathetic nerve activity (rats with heart failure; [4]): decreased; plasma norepinephrine (index of overall sympathetic nerve activity) (rats with heart failure; chronic (4 week) ICV infusions, heart failure rats, ref [19]): reduced; AUC0-inf [3, 5]: 76774.83 ng·min/mL; AUC0-t [3, 5]: 76774.82 ng·min/mL; AUMC [3, 5]: 1716754 ng.min^2/ml; C0 [3, 5]: 3433.44 ng/mL; CI [3, 5]: 13.03 mL/min; K [3, 5]: 0.045 min⁻¹; MRT [3, 5]: 0.3727 h; T1/2 [3, 5]: 0.258 h; V [3, 5]: 291.25 mL; Vss [3, 5]: 291.25 mL; A [3, 6]: 3236.5 ng/mL; AUC0-inf [3, 6]: 135064 ng·min/mL; AUC0-t [3, 6]: 131605.22 ng·min/mL; AUMC [3, 6]: 11287504.55 ng.min^2/ml; B [3, 6]: 980.76 ng/mL; C0 [3, 6]: 4217.23 ng/mL; CI [3, 6]: 7.4 mL/min; K10 [3, 6]: 0.031 min⁻¹; K12 [3, 6]: 0.05 min⁻¹; K21 [3, 6]: 0.031 min⁻¹; MRT [3, 6]: 1.393 h; V [3, 6]: 237.12 mL; Vss [3, 6]: 618.76 mL; α [3, 6]: 0.104 min; β [3, 6]: 0.0094 min; AUC0-t ([3]; IV 1 mg PD98059 in solution, NCA): 142720 ng·min/mL; K (elimination rate constant) ([3]; non-compartmental analysis, IV 1 mg PD98059 in 10% Tween 80, healthy rats, plasma): 0.0074 min⁻¹; AUC0-inf [3, 7]: 152980.9 ng·min/mL; AUC0-t [3, 7]: 142723.37 ng·min/mL; AUMC0-inf [3, 7]: 14922241.77 ng.min^2/ml; C0 (plasma concentration at 0 time) [3, 7]: 3863.5 ng/mL; CI (clearance) [3, 7]: 6.54 mL/min; MRT0-inf [3, 7]: 1.626 h; V (volume of distribution) [3, 7]: 885.82 mL; Vss (steady state volume of distribution) [3, 7]: 637.62 mL; T1/2 (plasma half-life) ([3]; non-compartmental analysis, IV 1 mg, healthy rats, plasma): 1.566 h
